ChEMBL document CHEMBL1143578, “From 1-acyl-beta-lactam human cytomegalovirus protease inhibitors to 1-benzyloxycarbonylazetidines with improved antiviral activity. A straightforward approach to convert covalent to noncovalent inhibitors” (J Med Chem, 2005)

Experiments:
[1] = test system: HEL; assay: Minimum cytotoxic concentration required to cause a microscopically visible alteration of HEL fibroblast cell morphology; format: functional; settings: Homo sapiens
In short: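 HEL cell morphology was examined under the microscope after compound exposure. MCC is the lowest concentration producing a detectable alteration in morphology.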

[2] = test system: HEL; assay: Effective concentration required to reduce Varicella-Zoster virus OKA(TK) plaque formation after 5 days in HEL fibroblast cell line; format: functional, cell-based; settings: Homo sapiens, 120 h
In short: (§1)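 Confluent HEL cells were inoculated with VZV at 20 PFU/well for 2 h. Residual virus was removed and varying compound concentrations were added in duplicate. Plaques were counted after 5 days. EC50 is the concentration halving plaque formation relative to untreated controls.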

[3] = test system: HEL; assay: Effective concentration required to reduce Varicella-Zoster virus 07/1(TK-) plaque formation after 5 days in HEL fibroblast cell line; format: functional, cell-based; settings: Homo sapiens, 120 h; in short: as §1
[4] = test system: HEL; assay: Effective concentration required to inhibit human cytomegalo virus Davis induced cytopathicity in HEL fibroblast cell line after 7 days of postinfection; format: functional, cell-based; settings: 168 h
In short: (§2)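 Confluent HEL fibroblasts were infected with 100 PFU/well for 2 h, then residual virus was removed. Cells were incubated with a range of compound concentrations, in duplicate, for 7 days at 37 °C. Cells were ethanol-fixed and Giemsa-stained, and cytopathogenicity was scored microscopically. EC50 was read from plots of % cytopathogenicity against concentration.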

[5] = test system: HEL; assay: Effective concentration required to inhibit human cytomegalo virus AD-169 induced cytopathicity in HEL fibroblast cell line after 7 days of postinfection; format: functional, cell-based; settings: 168 h; in short: as §2
[6] = test system: HEL; assay: Cytotoxic concentration required to reduce HEL cell growth; format: functional; settings: Homo sapiens
In short: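 HEL cells seeded at 5 × 10³ cells/well and allowed to proliferate 24 h, then exposed to a range of compound concentrations for 3 days at 37 °C. Cell number was counted with a Coulter counter. CC50 is the concentration giving 50% growth reduction versus untreated controls, read from plots of cell number (% of control) against concentration.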

For `C[C@H](NC(=O)N1C(=O)C[C@@]1(Cc1ccccc1)C(=O)O)c1ccccc1`, the MCC [1] was 200 µM, the EC50 [2] was > 200 µM and the EC50 [3] was 110 µM.

Work on `CC(C)(C)OC(=O)C1(Cc2ccccc2)CC(=O)N1C(=O)OCc1ccccc1` (stereo not given) yielded an MCC [1] of 50 µM, an EC50 [2] of 12 µM and an EC50 [3] of 8 µM.

For `CC(C)(C)OC(=O)C1(Cc2ccccc2)CCN1C(=O)OCc1ccccc1` (stereo not given), the MCC [1] was 5 µM, the EC50 [2] was > 2 µM and the EC50 [3] was > 2 µM. It also gave an EC50 [4] of 0.6 µM and an EC50 [5] of 0.7 µM.

With `C[C@@H](NC(=O)N1C(=O)C[C@]1(Cc1ccccc1)C(=O)OC(C)(C)C)c1ccccc1` the MCC [1] was > 200 µM, the EC50 [2] was > 50 µM and the EC50 [3] was > 50 µM.

In the case of `CC(C)(C)OC(=O)[C@]1(Cc2ccccc2)CC(=O)N1C(=O)Nc1ccccc1`, the MCC [1] is reported as 200 µM, the EC50 [2] is reported as 33 µM and the EC50 [3] is reported as 13 µM. The EC50 [4] was 50 µM and the EC50 [5] was 50 µM.

In the case of `CNC(=O)[C@H](C)NC(=O)C1(Cc2ccccc2)CCN1C(=O)OCc1ccccc1` (stereo not given in full), the MCC [1] is reported as > 50 µM, the EC50 [2] is reported as > 50 µM and the EC50 [3] is reported as > 50 µM. The CC50 [6] was > 50 µM, the EC50 [4] was 5 µM and the EC50 [5] was 7.4 µM.

For `CC(C)(C)NC(=O)C1(Cc2ccccc2)CCN1C(=O)OCc1ccccc1` (stereo not given), the MCC [1] was ≥ 16 µM, the EC50 [2] was > 3.2 µM and the EC50 [3] was > 16 µM. For the same molecule, the CC50 [6] was 36 µM, the EC50 [4] was 4.4 µM and the EC50 [5] was 5.5 µM.

In the case of `CC(C)(C)OC(=O)N1C(=O)CC1(Cc1ccccc1)C(=O)OC(C)(C)C` (stereo not given), the MCC [1] is reported as > 200 µM, the EC50 [4] is reported as > 200 µM and the EC50 [5] is reported as > 200 µM.

In the case of `C[C@@H](NC(=O)N1C(=O)C[C@@]1(Cc1ccccc1)C(=O)O)c1ccccc1`, the MCC [1] is reported as > 200 µM, the EC50 [3] is reported as 151 µM and the EC50 [4] is reported as > 200 µM.

In the case of `Nc1nc2c(ncn2COC(CO)CO)c(=O)[nH]1` [GANCICLOVIR], the MCC [1] is reported as > 1500 µM.

With `Nc1ccn(C[C@@H](CO)OCP(=O)(O)O)c(=O)n1` [CIDOFOVIR] the MCC [1] was > 1400 µM, the EC50 [4] was 1 µM and the EC50 [5] was 0.6 µM.

In the case of `C[C@@H](NC(=O)N1CCC1(Cc1ccccc1)C(=O)OC(C)(C)C)c1ccccc1` (stereo not given in full), the MCC [1] is reported as 400 µM, the EC50 [2] is reported as 36 µM and the EC50 [3] is reported as 25 µM. It also gave a CC50 [6] of 57 µM, an EC50 [4] of 33 µM and an EC50 [5] of 40 µM.

For `C[C@H](NC(=O)N1C(=O)C[C@]1(Cc1ccccc1)C(=O)OC(C)(C)C)c1ccccc1`, the MCC [1] was 200 µM, the EC50 [2] was > 50 µM and the EC50 [3] was 14 µM.

With `C[C@H](NC(=O)N1C(=O)C[C@@]1(Cc1ccccc1)C(=O)OC(C)(C)C)c1ccccc1` the MCC [1] was 200 µM, the EC50 [2] was 37 µM and the EC50 [3] was 20 µM.

`COC(=O)[C@H](C)NC(=O)C1(Cc2ccccc2)CCN1C(=O)OCc1ccccc1` (stereo not given in full) was tested, and the MCC [1] was 400 µM, the EC50 [2] was > 80 µM and the EC50 [3] was > 80 µM. For the same molecule, the CC50 [6] was 50 µM, the EC50 [4] was > 80 µM and the EC50 [5] was > 80 µM.

For `C[C@@H](NC(=O)N1C(=O)C[C@]1(Cc1ccccc1)C(=O)O)c1ccccc1`, the MCC [1] was 200 µM, the EC50 [2] was > 200 µM and the EC50 [3] was > 200 µM.

`COC(=O)[C@@]1(Cc2ccccc2)CC(=O)N1C(=O)N[C@@H](C)c1ccccc1` was tested, and the MCC [1] was > 50 µM, the EC50 [2] was > 50 µM and the EC50 [3] was > 50 µM. For the same molecule, the CC50 [6] was > 50 µM and the EC50 [5] was > 50 µM.

In the case of `C[C@H](NC(=O)N1C(=O)C[C@]1(Cc1ccccc1)C(=O)O)c1ccccc1`, the MCC [1] is reported as > 200 µM, the EC50 [3] is reported as 111 µM and the EC50 [4] is reported as > 200 µM.

For `C[C@H](NC(=O)C1(Cc2ccccc2)CCN1C(=O)OCc1ccccc1)C(N)=O` (stereo not given in full), the MCC [1] was ≥ 400 µM, the EC50 [2] was > 80 µM and the EC50 [3] was > 80 µM. For the same molecule, the CC50 [6] was 50 µM, the EC50 [4] was 32 µM and the EC50 [5] was 39 µM.

With `O=C(OCc1ccccc1)N1CCC1(Cc1ccccc1)C(=O)NC1CCCCC1` (stereo not given) the MCC [1] was ≥ 16 µM, the EC50 [2] was 7.8 µM and the EC50 [3] was 5.1 µM. The CC50 [6] was 37 µM, the EC50 [4] was 3.2 µM and the EC50 [5] was 5.9 µM.

For `C[C@H](NC(=O)C1(Cc2ccccc2)CCN1C(=O)OCc1ccccc1)C(=O)O` (stereo not given in full), the MCC [1] was ≥ 400 µM, the EC50 [2] was > 80 µM and the EC50 [3] was > 80 µM. For the same molecule, the CC50 [6] was 124 µM, the EC50 [4] was > 80 µM and the EC50 [5] was > 400 µM.

For `C[C@@H](NC(=O)N1C(=O)C[C@@]1(Cc1ccccc1)C(=O)OC(C)(C)C)c1ccccc1`, the MCC [1] was 200 µM, the EC50 [2] was > 50 µM and the EC50 [3] was 23 µM.

With `Nc1nc2c(ncn2COCCO)c(=O)[nH]1` [ACYCLOVIR] the MCC [1] was > 1200 µM, the EC50 [2] was 7.1 µM and the EC50 [3] was 111 µM. It also gave a CC50 [6] of 511 µM, an EC50 [4] of 20 µM and an EC50 [5] of 17 µM.

In the case of `COC(=O)N1CCC1(Cc1ccccc1)C(=O)N[C@@H](C)C(N)=O` (stereo not given in full), the MCC [1] is reported as > 400 µM, the EC50 [2] is reported as > 400 µM and the EC50 [3] is reported as 346 µM. For the same molecule, the CC50 [6] was > 200 µM, the EC50 [4] was > 400 µM and the EC50 [5] was > 400 µM.

For `C[C@H](NC(=O)C1(Cc2ccccc2)CCN1C(=O)OCc1ccccc1)C(=O)OC(C)(C)C` (stereo not given in full), the MCC [1] was 80 µM, the EC50 [2] was 16 µM and the EC50 [3] was > 16 µM. The CC50 [6] was 33 µM, the EC50 [4] was 4.4 µM and the EC50 [5] was 16 µM.

Molecule `O=c1[nH]c(=O)n([C@H]2C[C@H](O)[C@@H](CO)O2)cc1/C=C/Br` [BRIVUDINE] has an MCC [1] of 1200 µM, an EC50 [3] of 103 µM and a CC50 [6] of 249 µM. The EC50 [4] was > 100 µM and the EC50 [5] was > 100 µM.

With `O=C1C[C@H](Cc2ccccc2)N1C(=O)NCc1ccccc1` the CC50 [6] was > 250 µM.

In the case of `COC(=O)[C@]1(Cc2ccccc2)CCN1C(=O)N[C@@H](C)c1ccccc1`, the MCC [1] is reported as > 50 µM, the EC50 [2] is reported as 50 µM and the EC50 [3] is reported as 50 µM. The CC50 [6] was > 50 µM and the EC50 [5] was > 20 µM.

For `COC(=O)[C@@]1(Cc2ccccc2)CCN1C(=O)N[C@@H](C)c1ccccc1`, the MCC [1] was > 50 µM, the EC50 [2] was > 50 µM and the EC50 [3] was > 50 µM. The CC50 [6] was > 50 µM and the EC50 [5] was > 20 µM.

For `COC(=O)[C@]1(Cc2ccccc2)CC(=O)N1C(=O)N[C@@H](C)c1ccccc1`, the MCC [1] was > 50 µM, the EC50 [2] was > 50 µM and the EC50 [3] was > 50 µM. For the same molecule, the CC50 [6] was > 50 µM and the EC50 [5] was > 50 µM.
